Measured values taken from ChEMBL document CHEMBL1687909, “Design, synthesis, and biological evaluation of new cinnamic derivatives as antituberculosis agents” (J Med Chem, 2011).
Converted amounts (≈) assume the structure as drawn.

Assays:
[1] = tested on: Mycobacterium tuberculosis; test: Antituberculosis activity against Mycobacterium tuberculosis 1400 harboring KatG mutant gene after 7 days by MTT assay; assay type: functional
Procedure, shortened: (§1)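 Colorimetric MTT microassay: serial 2-fold dilutions from DMSO stocks in Middlebrook 7H9 broth, bacterial suspension in 7H9 added. After 6 days, MTT (1 mg/mL) added; 1 day later solubilization buffer, OD 570 nm. MIC = lowest concentration inhibiting growth, untreated bacilli as growth control.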

[2] = tested on: Mycobacterium tuberculosis; test: Antituberculosis activity against Mycobacterium tuberculosis MYC5165 harboring InhA mutant gene after 7 days by MTT assay; assay type: functional; procedure, shortened: as §1

COc1ccc(/C=C/C(=O)NNC(=O)c2ccncc2)cc1 was tested, and the MIC [1] was 320 µM (≈ 95.1 µg/mL) and the MIC [2] was 16 µM (≈ 4.76 µg/mL).
NNC(=O)c1ccncc1 [ISONIAZID] was tested, and the MIC [1] was 729 µM (≈ 100 µg/mL) and the MIC [2] was 18 µM (≈ 2.47 µg/mL).
CC(C)=CCOc1ccc(/C=C/C(=O)NNC(=O)c2ccncc2)cc1 gave an MIC [1] of 68 µM (≈ 23.9 µg/mL) and an MIC [2] of 27 µM (≈ 9.49 µg/mL).
Compound O=C(O)c1cn(C2CC2)c2cc(N3CCNCC3)c(F)cc2c1=O [CIPROFLOXACIN] has an MIC [1] of 5 µM (≈ 1.66 µg/mL) and an MIC [2] of 5 µM (≈ 1.66 µg/mL).
In the case of CC(C)=CCOc1ccc(/C=C/c2nnc3c4ccccc4cnn23)cc1, the MIC [1] is reported as 0.4 µM (≈ 0.143 µg/mL) and the MIC [2] is reported as 0.2 µM (≈ 0.0713 µg/mL).
